Measured values from ChEMBL document CHEMBL4014308, “Amphiphilic Tobramycin-Lysine Conjugates Sensitize Multidrug Resistant Gram-Negative Bacteria to Rifampicin and Minocycline” (J Med Chem, 2017).
Active and inactive are the calls of the source. No cut-off for these calls is given here.

How the values were obtained:
[1] = system: Acinetobacter baumannii; experiment: Potentiation of minocycline-induced antibacterial activity against multidrug-resistant Acinetobacter baumannii AB027 at 4 ug/ml after 18 hrs by checkerboard assay; assay type: functional
Method in brief: (§1)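 Checkerboard in Mueller-Hinton broth: antibiotic serially diluted along one axis and adjuvant along the other (10 × 7 matrix). Inoculum from a 0.5 McFarland saline suspension diluted 1:50 in MHB; 18 h at 37 °C, then plate read. MIC is the lowest concentration with no growth. FIC of each agent is its concentration in a no-growth well divided by its MIC alone; FIC index is the sum of both. FIC index ≤0.5 counts as synergy.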

[2] = system: Pseudomonas aeruginosa; experiment: Potentiation of rifampicin-induced antibacterial activity against multidrug/extremely drug-resistant/colistin-resistant Pseudomonas aeruginosa isolate 101243 assessed as fold reduction in rifampicin MIC at 4 ug/ml after 18 hrs by checkerboard assay relative to control; assay type: functional
Method in brief: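 Checkerboard in Mueller-Hinton broth, 10 × 7 matrix, with the adjuvant held at 4 µg/mL. Inoculum from a 0.5 McFarland suspension diluted 1:50; 18 h at 37 °C. Antibiotic MIC (lowest concentration with no growth) with adjuvant is compared with the antibiotic MIC alone, giving a fold reduction.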

[3] = system: Pseudomonas aeruginosa; experiment: Potentiation of minocycline-induced antibacterial activity against multidrug/extremely drug-resistant/colistin-susceptible Pseudomonas aeruginosa isolate P262-101856 infected in Galleria mellonella assessed as host survival at 75 mg/kg after 24 hrs relative to control; assay type: functional; details: isolate P262-101856, 24 h
Method in brief: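 Galleria mellonella larvae (about 250 mg, used within 7 days; 15 per group) were injected with 10 µL of XDR P. aeruginosa P262 at 1.0×10^3 CFU/mL. At 2 h they received a single 10 µL injection: monotherapy at 75 mg/kg, or combinations at 12.5+12.5 to 75+75 mg/kg. PBS vehicle served as control. Survival was scored over 24 h at 37 °C.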

[4] = system: Stenotrophomonas maltophilia; experiment: Antibacterial activity against Stenotrophomonas maltophilia isolate CAN-ICU 62584 after 18 hrs by microtiter dilution assay; assay type: functional; details: isolate CAN-ICU 62584, 18 h
Method in brief: (§2)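 Broth microdilution per CLSI. Overnight culture adjusted to 0.5 McFarland in saline, diluted 1:50 in Mueller-Hinton broth, and added to an equal volume of 2-fold serial compound dilutions in MHB. Incubated 18 h at 37 °C. MIC taken as the lowest concentration with no visible growth.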

[5] = system: Pseudomonas aeruginosa; experiment: Potentiation of moxifloxacin-induced antibacterial activity against Pseudomonas aeruginosa PAO1 at 4 ug/ml after 18 hrs by checkerboard assay; assay type: functional; method in brief: as §1
[6] = system: Staphylococcus aureus; experiment: Antibacterial activity against Staphylococcus aureus ATCC 29213 after 18 hrs by microtiter dilution assay; assay type: functional; details: ATCC 29213, 18 h
Method in brief: (§3)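 Broth microdilution following CLSI guidelines. An overnight culture was adjusted to 0.5 McFarland in saline, then diluted 1:50 in Mueller-Hinton broth. This inoculum was added in equal volume to 2-fold serial dilutions of agent in MHB and incubated 18 h at 37 °C. MIC was the lowest concentration with no visible growth.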

[7] = system: Acinetobacter baumannii; experiment: Potentiation of minocycline-induced antibacterial activity against multidrug-resistant Acinetobacter baumannii AB030 at 4 ug/ml after 18 hrs by checkerboard assay; assay type: functional; method in brief: as §1
[8] = system: Pseudomonas aeruginosa; experiment: Antibacterial activity against gentamicin-resistant Pseudomonas aeruginosa isolate CAN-ICU 62308 after 18 hrs by microtiter dilution assay; assay type: functional; details: isolate CAN-ICU 62308, 18 h; method in brief: as §3
[9] = system: Enterobacter cloacae; experiment: Potentiation of rifampicin-induced antibacterial activity against multidrug-resistant Enterobacter cloacae 117029 at 4 ug/ml after 18 hrs by checkerboard assay; assay type: functional; method in brief: as §1
[10] = system: Acinetobacter baumannii; experiment: Antibacterial activity against Acinetobacter baumannii isolate CAN-ICU 63169 after 18 hrs by microtiter dilution assay; assay type: functional; details: isolate CAN-ICU 63169, 18 h; method in brief: as §2
[11] = system: Klebsiella pneumoniae; experiment: Antibacterial activity against multidrug-resistant Klebsiella pneumoniae 116381 after 18 hrs by microtiter dilution assay; assay type: functional; details: Klebsiella pneumoniae, 116381, 18 h; method in brief: as §3
[12] = system: Pseudomonas aeruginosa; experiment: Potentiation of ceftazidime-induced antibacterial activity against Pseudomonas aeruginosa PAO1 at 4 ug/ml after 18 hrs by checkerboard assay; assay type: functional; method in brief: as §1
[13] = system: Pseudomonas aeruginosa; experiment: Potentiation of minocycline-induced antibacterial activity against Pseudomonas aeruginosa PAO1 at 4 ug/ml after 18 hrs by checkerboard assay; assay type: functional; method in brief: as §1
[14] = system: Acinetobacter baumannii; experiment: Antibacterial activity against multidrug-resistant Acinetobacter baumannii AB027 after 18 hrs by microtiter dilution assay; assay type: functional; details: AB027, 18 h; method in brief: as §3
[15] = system: Enterobacter cloacae; experiment: Synergistic antibacterial activity against multidrug-resistant Enterobacter cloacae 117029 after 18 hrs in presence of rifampicin by checkerboard assay; assay type: functional; details: Enterobacter cloacae, 117029, 18 h
Method in brief: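 Checkerboard in MHB with a 10 × 7 matrix: antibiotic serially diluted along one axis, adjuvant along the other. Inoculum was a 1:50 dilution of a 0.5 McFarland suspension, incubated 18 h at 37 °C and read on a plate reader. Each FIC is the concentration in a no-growth well divided by the MIC alone; FIC index is their sum, with ≤0.5 taken as synergy.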

[16] = system: Acinetobacter baumannii; experiment: Antibacterial activity against multidrug-resistant Acinetobacter baumannii AB031 after 18 hrs by microtiter dilution assay; assay type: functional; details: AB031, 18 h; method in brief: as §3
[17] = system: Pseudomonas aeruginosa; experiment: Potentiation of minocycline-induced antibacterial activity against Pseudomonas aeruginosa PAO1 after 25 serial passages at 0.125 times MIC by microtiter dilution assay; assay type: functional
Method in brief: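 Sequential passaging of wild-type PAO1 with single drugs or drug combinations. MIC was tested in MHB for 18 h. Cells from the well at half the MIC were adjusted to 0.5 McFarland in saline, diluted 1:50 in fresh MHB and used for the next MIC test. This was repeated for 25 passages, and the fold change in MIC was plotted against passage number.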

[18] = system: Pseudomonas aeruginosa; experiment: Synergistic antibacterial activity against Pseudomonas aeruginosa PAO1 after 18 hrs in presence of moxifloxacin by checkerboard assay; assay type: functional; details: PAO1, 18 h
Method in brief: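 Checkerboard in MHB: antibiotic diluted along one axis and adjuvant along the other (10 × 7 matrix). Inoculum was a 1:50 dilution in MHB of a 0.5 McFarland saline suspension; incubated 18 h at 37 °C. Each FIC = concentration in the no-growth well divided by the MIC alone; FIC index = sum of both FICs. ≤0.5 synergy, 0.5–4 no interaction, ≥4 antagonism.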

[19] = system: Staphylococcus aureus; experiment: Antibacterial activity against methicillin resistant Staphylococcus aureus ATCC 33592 after 18 hrs by microtiter dilution assay; assay type: functional; details: ATCC 33592, 18 h; method in brief: as §3
[20] = system: Pseudomonas aeruginosa; experiment: Induction of cytoplasmic membrane depolarization in Pseudomonas aeruginosa PAO1 up to 1200 secs by diSC3-5 staining based fluorescence assay; assay type: functional
Method in brief: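 Mid-log PAO1 washed in 5 mM HEPES pH 7.4 with 20 mM glucose and resuspended to OD600 0.05. Cells were loaded with 0.2 mM EDTA and 0.4 µM diSC3-5 for 2 h at 37 °C in the dark, then equilibrated with 100 mM KCl for 30 min. Agent was added and fluorescence followed at 622/670 nm; agents tested at 32 µg/mL.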

[21] = system: Pseudomonas aeruginosa; experiment: Potentiation of rifampicin-induced antibacterial activity against multidrug/extremely drug-resistant/colistin-susceptible Pseudomonas aeruginosa isolate P259-96918 at 4 ug/ml after 18 hrs by checkerboard assay; assay type: functional; method in brief: as §1
[22] = Ratio of cytotoxic concentration against human DU145 cells to synergistic concentration for Pseudomonas aeruginosa PAO1 in presence of rifampicin

## Cl.Cl.Cl.Cl.Cl.Cl.Cl.NCCCC[C@H](N)C(=O)N(CCCCCCCCCCCCO[C@@H]1[C@@H](O[C@H]2O[C@H](CO)[C@@H](O)[C@H](N)[C@H]2O)[C@H](N)C[C@H](N)[C@H]1O[C@H]1O[C@H](CN)[C@@H](O)C[C@H]1N)Cc1c2ccccc2c(Cl)c2ccccc12
[1]
  fractional inhibitory concentration index (FICI): 0.258
[2]
  fold change (FC): 32
[3]
  survival at 75 mg/kg: 77%
[4]
  MIC: > 128 µg/mL
[5]
  fractional inhibitory concentration index (FICI): 0.313
[6]
  MIC: 8 µg/mL
[7]
  fractional inhibitory concentration index (FICI): 0.375
[8]
  MIC: 16 µg/mL
[9]
  fractional inhibitory concentration index (FICI): 0.02
[10]
  MIC: 128 µg/mL
[11]
  MIC: 256 µg/mL
[12]
  fractional inhibitory concentration index (FICI): 0.563
[13]
  fractional inhibitory concentration index (FICI): 0.094
[14]
  MIC: 128 µg/mL
[15]
  MIC: 4 µg/mL
[16]
  MIC: 16 to 32 µg/mL
[17]
  Activity: Active
[18]
  MIC: 2 µg/mL
[19]
  MIC: 8 µg/mL
[20]
  Activity: Dose-dependent effect
[21]
  fractional inhibitory concentration index (FICI): 0.039
[22]
  Ratio: 6
